Measured values: ChEMBL document CHEMBL3407374, “Synthesis of structural analogues of hexadecylphosphocholine and their antineoplastic, antimicrobial and amoebicidal activity” (Eur J Med Chem, 2015)
Values after ≈ are worked out from the molar mass of the structure shown.

Assays:
[1] = test system: MCF7; assay: Cytotoxicity against human MCF7 cells after 24 hrs by MTT method; assay type: functional, cell-based; settings: MCF7, 24 h
Method in brief: (§1)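 MCF-7 grown in MEM with NEA, FCS, glutamine; A2780 in RPMI-1640 with FCS, glutamine; 37 °C, 5% CO₂, trypsin-EDTA passaging. Seeded 20 000 cells/well, treated after about 20 h; 24-h exposure. MTT read-out, formazan dissolved in DMSO, read at 492/520 nm. IC50 from log inhibitor versus normalized response sigmoidal fit.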

[2] = test system: A2780; assay: Cytotoxicity against human A2780 cells after 24 hrs by MTT method; assay type: functional, cell-based; settings: A2780, 24 h; method in brief: as §1
[3] = test system: HuT78; assay: Cytotoxicity against human HUT78 cells after 24 hrs by MTS method; assay type: functional, cell-based; settings: HuT78, 24 h
Method in brief: (§2)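 THP-1 and HUT-78 grown in suspension in RPMI-1640 with FCS, glutamine, penicillin-streptomycin, NEA, 2-sulfanylethanol, sodium pyruvate; 37 °C, 5% CO₂; passaged by centrifugation. 24-h exposure; MTS read-out (water-soluble formazan) at 492/520 nm. IC50 from log inhibitor versus normalized response sigmoidal fit.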

[4] = test system: THP-1; assay: Cytotoxicity against human THP1 cells after 24 hrs by MTS method; assay type: functional, cell-based; settings: THP-1, 24 h; method in brief: as §2
[5] = Cytotoxicity against human lymphocytes assessed as growth inhibition at 500 uM after 24 hrs by MTS method; assay type: cell-based, Lymphocyte; settings: for inhibition at 24 h, 500 µM: human lymphocytes, read-out: GI; for growth inhibition (GI): lymphocyte, 24 h, 500 µM
[6] = test system: Acanthamoeba lugdunensis; assay: Antiprotozoal activity against Acanthamoeba lugdunensis trophozoites assessed as viability after 1 to 48 hrs by trypan blue exclusion assay; assay type: functional
Method in brief: (§3)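 Trophozoites axenized from 2-day monoxenic agar cultures via BCS then PYG media with antibiotics, then cultured antibiotic-free in PYG. 2 × 10⁵ cells/ml suspension mixed 1:1 with medium holding compound; final […]. Survivors counted by haemocytometer with trypan blue at 1, 24, 48 h; eradication confirmed by 14-day PYG regrowth; MTC = lowest concentration giving 100% eradication.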

[7] = test system: Acanthamoeba quina; assay: Antiprotozoal activity against Acanthamoeba quina trophozoites assessed as viability after 1 to 48 hrs by trypan blue exclusion assay; assay type: functional; method in brief: as §3
[8] = test system: Staphylococcus aureus; assay: Antimicrobial activity against Staphylococcus aureus ATCC 29/58 assessed as prevention of colony formation after 24 hrs by spectrophotometry; assay type: functional; settings: ATCC 29/58, 24 h
Method in brief: (§4)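 Bacteria grown 24 h on blood agar, Candida on Sabouraud agar; suspensions in physiological solution (pH 7.2), 5 × 10⁷ CFU/ml bacteria, 5 × 10⁵ CFU/ml Candida. […] suspension added to aqueous compound solution plus double-strength peptone broth (bacteria) or Sabouraud medium (Candida). Incubated 24 h at 37 °C in 96-well plates, then subcultured on agar 24 h at 37 °C.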

[9] = test system: Escherichia coli; assay: Antimicrobial activity against Escherichia coli ATCC 377/79 assessed as prevention of colony formation after 24 hrs by spectrophotometry; assay type: functional; settings: ATCC 377/79, 24 h; method in brief: as §4
[10] = test system: Candida albicans; assay: Antimicrobial activity against Candida albicans ATCC 8186 assessed as prevention of colony formation after 24 hrs by spectrophotometry; assay type: functional; settings: ATCC 8186, 24 h; method in brief: as §4
[11] = Solubility of the compound in water; assay type: physicochemical; settings: buffer
[12] = test system: Acanthamoeba quina; assay: Ratio of miltefosine MTC to compound MTC for Acanthamoeba quina trophozoites assessed as viability after 1 to 48 hrs by trypan blue exclusion assay; assay type: functional
[13] = Critical micelle concentration of the compound; assay type: ADME

Row | MIC [8] [µM] | MIC [9] [µM] | MIC [10] [µM] | solubility [11] | CMC [13] | SMILES | IC50 [1] [µM] | IC50 [2] [µM] | IC50 [3] [µM] | IC50 [4] [µM] | inhibition at 24 h, 500 µM [5] [%] | MTC [6] [µM] | MTC [7] [µM] | Ratio [12] | growth inhibition (GI) [5]
1 | > 1000 | > 1000 | 21.1 (≈ 8.62 µg/mL) | soluble |  | CCCCCCCCCCCCCCC[N+](C)(C)CCOP(=O)([O-])OCC | 14.4 | 7.44 | 35.2 | 30.5 | 10 | 62.5 | 62.5 | 2 | 
2 | > 1000 | > 1000 | 86.3 (≈ 35.2 µg/mL) | soluble |  | CCCCCCCCCCCCCC[N+](C)(C)CCOP(=O)([O-])OCCC | 20.9 | 9.26 | 29.1 | 29.4 | 12 | 125 | 125 |  | 
3 | > 1000 | > 1000 | 352 (≈ 144 µg/mL) | soluble |  | CCCCCCCCCCCC[N+](C)(C)CCOP(=O)([O-])OCCCCC | 25.8 | 18.3 | 68 | 71.2 |  | 125 | 125 |  | 
4 | > 1000 | > 1000 | 360 (≈ 147 µg/mL) | soluble |  | CCCCCCCCCCC[N+](C)(C)CCOP(=O)([O-])OCCCCCC | 64.5 | 25.7 | 96 | 31.2 |  | 62.5 | 125 |  | 
5 | > 1000 | > 1000 | 352 (≈ 144 µg/mL) | soluble |  | CCCCCCCCCC[N+](C)(C)CCOP(=O)([O-])OCCCCCCC | 26.2 | 4.7 | 437 | 647 |  | 125 | 125 |  | Non-toxic
6 | > 1000 | > 1000 | 367 (≈ 150 µg/mL) | soluble |  | CCCCCCCCC[N+](C)(C)CCOP(=O)([O-])OCCCCCCCC | 19.2 | 4.32 | 280 | 544 |  | 125 | 125 |  | Non-toxic
7 | > 1000 | > 1000 | 734 (≈ 299 µg/mL) | soluble |  | CCCCCCCCCOP(=O)([O-])OCC[N+](C)(C)CCCCCCCC | 34 | 7.31 | 146 | 170 |  | 250 | 250 |  | Non-toxic
8 | > 1000 | > 1000 | 180 (≈ 73.3 µg/mL) | soluble |  | CCCCCCCCCCOP(=O)([O-])OCC[N+](C)(C)CCCCCCC | 62.2 | 35.1 | 52.9 | 101 |  | 250 | 250 |  | 
9 | > 1000 | > 1000 | 188 (≈ 76.4 µg/mL) | soluble |  | CCCCCCCCCCCOP(=O)([O-])OCC[N+](C)(C)CCCCCC | 111 | 19.2 | 82.6 | 92 |  | 125 | 250 |  | 
10 | > 1000 | > 1000 | 184 (≈ 74.8 µg/mL) | soluble |  | CCCCCCCCCCCCOP(=O)([O-])OCC[N+](C)(C)CCCCC | 66.1 | 24.8 | 55.2 | 93.2 |  | 125 | 125 |  | 
11 | > 1000 | > 1000 | 11.7 (≈ 4.77 µg/mL) | soluble |  | CCCCCCCCCCCCCCOP(=O)([O-])OCC[N+](C)(C)CCC | 50.6 | 28.6 | 51.4 | 127 |  | 125 | 125 |  | 
12 | > 1000 | > 1000 | 2.93 (≈ 1.19 µg/mL) | soluble |  | CCCCCCCCCCCCCCCOP(=O)([O-])OCC[N+](C)(C)CC | 43.3 | 10.1 | 62.7 | 96.8 |  | 125 | 125 |  | 
13 |  |  |  |  | 1 mmol/dm3 | CCCCCCCCOP(=O)([O-])OCC[N+](C)(C)CCCCCCCC |  |  |  |  |  |  |  |  | 
14 | 11.5 (≈ 4.69 µg/mL) | > 1000 | 2.87 (≈ 1.17 µg/mL) |  | 1.25 umol/dm3 | CCCCCCCCCCCCCCCCOP(=O)([O-])OCC[N+](C)(C)C [MILTEFOSINE] | 35.7 | 8.87 | 67.2 | 81.3 |  | 250 | 125 |  | 
